Laboratory results reported in ChEMBL document CHEMBL1146292, “Dual serotonin transporter/histamine H3 ligands: Optimization of the H3 pharmacophore” (Bioorg Med Chem Lett, 2007).
pKi: −log10 of the molar value.

What was measured:
[1] = Drug level in mouse brain at 10 mg/kg, ip after 24 hrs; format: ADME, organism-based; set-up: dose 10 mg/kg, route intraperitoneal; conditions: read-out: Drug uptake
Method in brief: (§1)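 Mice given a single 10 mg/kg intraperitoneal dose. Brain drug concentration measured at 1 h and at 24 h post-dose, n = 3.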

[2] = target: Sodium-dependent serotonin transporter (Rattus norvegicus, UniProt P31652); assay: Binding affinity to rat SERT
Method in brief: (§2)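 Means of at least three independent experiments, each run in triplicate; standard error of the mean reported.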

[3] = test system: Mus musculus; assay: Effect on 5-HTP-induced head twitch in mouse at 10 mg/kg, ip after 1 hr relative to control; format: functional; conditions: route intraperitoneal
Method in brief: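 5-HTP-induced head-twitch model in mice. Test agent given at 10 mg/kg intraperitoneally, n = 4 per compound. Head twitches scored at 1 h and 24 h post-dose and expressed as percent of the control response.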

[4] = Drug level in mouse brain at 10 mg/kg, ip after 1 hr; format: ADME, organism-based; set-up: dose 10 mg/kg, route intraperitoneal; conditions: read-out: Drug uptake; method in brief: as §1
[5] = target: Sodium-dependent serotonin transporter (Homo sapiens, UniProt P31645); assay: Binding affinity to human SERT
[6] = target: Histamine H3 receptor (Homo sapiens, UniProt Q9Y5N1); assay: Binding affinity to human histamine H3 receptor; method in brief: as §2
Chain of Histamine H3 receptor (Q9Y5N1 whole entry): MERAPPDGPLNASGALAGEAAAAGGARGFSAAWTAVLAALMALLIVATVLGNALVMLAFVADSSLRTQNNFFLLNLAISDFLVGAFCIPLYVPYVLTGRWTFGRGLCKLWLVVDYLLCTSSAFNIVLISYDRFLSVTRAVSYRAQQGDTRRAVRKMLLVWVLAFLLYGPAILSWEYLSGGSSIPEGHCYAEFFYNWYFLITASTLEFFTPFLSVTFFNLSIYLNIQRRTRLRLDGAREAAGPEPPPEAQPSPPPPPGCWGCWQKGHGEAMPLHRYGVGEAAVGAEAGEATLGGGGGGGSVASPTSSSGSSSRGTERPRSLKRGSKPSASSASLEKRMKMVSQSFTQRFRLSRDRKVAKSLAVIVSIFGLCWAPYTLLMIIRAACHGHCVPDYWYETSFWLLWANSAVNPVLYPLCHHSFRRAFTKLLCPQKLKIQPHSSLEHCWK

Chain of Sodium-dependent serotonin transporter (Homo sapiens, UniProt P31645) (P31645 whole entry): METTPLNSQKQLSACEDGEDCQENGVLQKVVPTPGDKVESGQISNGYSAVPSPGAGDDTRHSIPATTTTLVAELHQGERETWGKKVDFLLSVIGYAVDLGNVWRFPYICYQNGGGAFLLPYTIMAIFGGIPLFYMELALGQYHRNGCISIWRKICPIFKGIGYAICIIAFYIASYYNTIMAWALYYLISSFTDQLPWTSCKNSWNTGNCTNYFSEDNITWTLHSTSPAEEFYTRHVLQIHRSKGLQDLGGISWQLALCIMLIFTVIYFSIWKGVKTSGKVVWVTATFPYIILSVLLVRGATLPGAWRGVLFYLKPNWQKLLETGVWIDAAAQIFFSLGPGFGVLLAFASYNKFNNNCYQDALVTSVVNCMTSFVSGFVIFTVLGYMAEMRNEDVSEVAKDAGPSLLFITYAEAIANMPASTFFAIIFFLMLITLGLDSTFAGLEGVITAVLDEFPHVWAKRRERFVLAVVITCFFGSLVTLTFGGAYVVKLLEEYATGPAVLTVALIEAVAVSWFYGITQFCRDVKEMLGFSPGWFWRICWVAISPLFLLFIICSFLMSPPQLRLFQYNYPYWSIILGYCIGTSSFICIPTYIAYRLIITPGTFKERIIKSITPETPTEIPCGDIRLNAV
Chain of Sodium-dependent serotonin transporter (Rattus norvegicus, UniProt P31652) (P31652 whole entry): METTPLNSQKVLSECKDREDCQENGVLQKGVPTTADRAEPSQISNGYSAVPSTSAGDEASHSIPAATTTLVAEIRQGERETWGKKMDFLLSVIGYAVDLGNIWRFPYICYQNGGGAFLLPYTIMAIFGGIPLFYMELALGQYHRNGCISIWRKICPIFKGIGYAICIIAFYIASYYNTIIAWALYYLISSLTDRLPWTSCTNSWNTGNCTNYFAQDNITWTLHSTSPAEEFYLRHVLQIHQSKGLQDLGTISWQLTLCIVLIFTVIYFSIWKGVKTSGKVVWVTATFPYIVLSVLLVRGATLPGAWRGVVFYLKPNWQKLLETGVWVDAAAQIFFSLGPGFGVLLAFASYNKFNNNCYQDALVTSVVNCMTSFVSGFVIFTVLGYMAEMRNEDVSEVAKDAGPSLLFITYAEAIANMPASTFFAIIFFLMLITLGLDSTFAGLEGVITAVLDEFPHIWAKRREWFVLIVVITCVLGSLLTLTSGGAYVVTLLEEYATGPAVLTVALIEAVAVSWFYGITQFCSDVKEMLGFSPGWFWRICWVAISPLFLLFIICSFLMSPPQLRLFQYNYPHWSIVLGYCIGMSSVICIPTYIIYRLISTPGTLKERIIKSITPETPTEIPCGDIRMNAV

| Structure (SMILES) | concentration at 24 h [1] [nM] | pKi [2] | concentration at 1 h [4] [µM] | pKi [5] | pKi [6] | Activity [3] [%] |
| --- | --- | --- | --- | --- | --- | --- |
| COc1ccc(C2CN(C)Cc3cc(OCCCN4CCN(C(=O)c5cccn5C)CC4)ccc32)cc1 (centres undefined) |  | 8.08 |  | 8.06 | 5.58 |  |
| COc1ccc(C2CN(C)Cc3cc(OCCCN(C4CC4)C4CC4)ccc32)cc1 (centres undefined) |  | 8.12 |  | 8.01 | 8.13 |  |
| CCN(CC)CCCOc1ccc2c(c1)CN(C)CC2c1ccc(OC)cc1 (centres undefined) |  | 8.66 |  |  | 8.77 |  |
| COc1ccc(C2CN(C)Cc3cc(OCCCN4CCCC(F)(F)C4)ccc32)cc1 (centres undefined) |  | 8.00 |  | 8.09 |  |  |
| COc1ccc(C2CN(C)Cc3cc(OCCCN4CCN(c5ccc(C(F)(F)F)cc5)CC4)ccc32)cc1 (centres undefined) |  | 7.60 |  | 7.48 | 5.84 |  |
| COc1ccc(C2CN(C)Cc3cc(OCCCN4CCN(c5ccccc5O)CC4)ccc32)cc1 (centres undefined) |  | 8.24 |  | 8.14 | 5.96 |  |
| COc1ccc(C2CN(C)Cc3cc(OCCCN4CCC(C(F)(F)F)CC4)ccc32)cc1 (centres undefined) |  | 7.72 |  | 7.85 | 7.40 |  |
| COc1ccc(C2CN(C)Cc3cc(OCCCN4CCN(c5ccncc5)CC4)ccc32)cc1 (centres undefined) |  | 8.28 |  | 8.40 | 8.48 |  |
| COc1ccc(C2CN(C)Cc3cc(OCCCN4CC(F)(F)C4)ccc32)cc1 (centres undefined) |  |  |  | 8.54 | 7.16 |  |
| COc1ccc(C2CN(C)Cc3cc(OCCCN4CCN(C(=O)c5ccncc5)CC4)ccc32)cc1 (centres undefined) |  | 7.68 |  | 7.72 | 5.55 |  |
| CCNCCCOc1ccc2c(c1)CN(C)CC2c1ccc(OC)cc1 (centres undefined) |  | 9.14 |  | 8.47 | 7.33 |  |
| COc1ccc(C2CN(C)Cc3cc(OCCCNC4CC4)ccc32)cc1 (centres undefined) |  | 8.52 |  | 7.71 | 7.42 |  |
| COc1ccc(C2CN(C)Cc3cc(OCCCN4CCN(c5ccc(C#N)cc5)CC4)ccc32)cc1 (centres undefined) |  | 8.48 |  | 8.10 | 6.84 |  |

Now from value to molecule, other results behind:

| concentration at 24 h [1] [nM] | pKi [2] | concentration at 1 h [4] [µM] | pKi [5] | pKi [6] | Structure (SMILES) | Activity [3] [%] |
| --- | --- | --- | --- | --- | --- | --- |
| < 1000 | 8.32 | 12.5 | 8.19 | 8.42 | COc1ccc(C2CN(C)Cc3cc(OCCCN4CCOCC4)ccc32)cc1 (centres undefined) | >500 |
|  | 8.20 |  | 7.92 | 6.97 | COc1ccc(C2CN(C)Cc3cc(OCCCN4CCS(=O)(=O)CC4)ccc32)cc1 (centres undefined) |  |
|  | 8.70 |  | 8.49 | 8.02 | COc1ccc(C2CN(C)Cc3cc(OCCCN4CCC(CO)CC4)ccc32)cc1 (centres undefined) |  |
|  | 7.82 |  | 7.38 | 6.57 | COc1ccc(C2CN(C)Cc3cc(OCCCN4CCN(C(C)=O)CC4)ccc32)cc1 (centres undefined) |  |
|  | 8.10 |  | 8.14 | 8.02 | COc1ccc(C2CN(C)Cc3cc(OCCCN4CCC(F)(F)C4)ccc32)cc1 (centres undefined) |  |
|  | 9.00 |  | 8.32 |  | COc1ccc(C2CN(C)Cc3cc(OCCCN4CCC4)ccc32)cc1 (centres undefined) |  |
|  | 8.28 |  | 8.28 | 8.13 | COc1ccc(C2CN(C)Cc3cc(OCCCN4CCC(C#N)CC4)ccc32)cc1 (centres undefined) |  |
|  | 8.00 |  | 7.74 | 7.52 | COc1ccc(C2CN(C)Cc3cc(OCCCN4CCN(C5CC5)CC4)ccc32)cc1 (centres undefined) |  |
|  | 8.89 |  | 8.74 | 8.01 | COc1ccc(C2CN(C)Cc3cc(OCCCN4CCN(C(C)C)CC4)ccc32)cc1 (centres undefined) |  |
|  | 7.82 |  | 7.82 | 6.29 | COc1ccc(C2CN(C)Cc3cc(OCCCN4CCN(C(=O)C(C)C)CC4)ccc32)cc1 (centres undefined) |  |
|  | 8.57 |  | 8.28 | 6.57 | COc1ccc(C2CN(C)Cc3cc(OCCCN4CCN(c5nccs5)CC4)ccc32)cc1 (centres undefined) |  |
| 2500 | 8.80 | 6.1 | 8.54 |  | COc1ccc(C2CN(C)Cc3cc(OCCCN4CCC(F)CC4)ccc32)cc1 (centres undefined) | >500 |
|  | 8.24 |  | 8.19 | 8.06 | COc1ccc(C2CN(C)Cc3cc(OCCCN4CCC(F)(F)CC4)ccc32)cc1 (centres undefined) |  |
|  | 8.92 |  | 8.42 | 7.96 | COc1ccc(C2CN(C)Cc3cc(OCCCN4CCC(O)CC4)ccc32)cc1 (centres undefined) |  |
|  | 8.82 |  |  | 7.92 | CCN1CCN(CCCOc2ccc3c(c2)CN(C)CC3c2ccc(OC)cc2)CC1 (centres undefined) |  |
